According to article PMC4196715 (American journal of transplantation : official journal of …, 2014):
Like-named read-outs stand apart in the source and are kept apart here.

How the values were obtained:
[1] = i.v. administration, B6 mice; cited from earlier work
[2] = tested on: splenic CD4+ and CD8+ T cells of heart graft recipients; type: in vivo, mouse; conditions: for CD4+ T cell IFNγ production enhanced by transplantation / CD8+ T cell IFNγ production enhanced by transplantation: splenocytes, day 10–11 post-transplant
[3] = tested on: BALB/c to B6 cardiac allograft model; type: in vivo, mouse; conditions: for graft histology on days 10–11: H&E, no-IS grafts showed severe cellular rejection; for Foxp3 mRNA expression in allografts: PCR, RAPA being superior to AZD8055; for enhancement of graft-infiltrating Foxp3+ Treg: immunoperoxidase staining of allograft, vs no IS
[4] = Pharmacokinetics after i.p. administration; type: in vivo, mice; conditions: for AUC 0-infinity / Apparent volume of distribution / Disposition rate constant: i.p., AZD8055 10 mg/kg plasma, RAPA 1 mg/kg whole blood; for half-life: plasma (AZD8055), whole blood (RAPA), ip; for concentration at 8 h: 10 mg/kg
[5] = mice, oral administration; cited from earlier work
[6] = ref Dr. A.D. McCormick, Astrazeneca, UK, personal communication; cited from earlier work
[7] = oral dosing, Phase I; cited from earlier work
Renal function = type: in vivo, mouse; conditions: after 10 days of treatment
Procedure, shortened: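 B6 recipients of BALB/c heterotopic heart grafts were given test compound at 10 mg/kg twice daily i.p. (days 2–11) in PBS with 0.02% Tween 80 and 0.26% polyethylene glycol. Serum creatinine was measured after 10 days of treatment, n=4.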

[8] = tested on: B6 CD3+ T cells (CD4+ and CD8+ T cell proliferation); experiment: T cell proliferation by CFSE dilution after anti-CD3/CD28 bead stimulation; type: cell-based, mouse
Procedure, shortened: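 B6 CD3+ T cells were isolated by negative selection and CFSE-labelled. 1×10^5 cells were stimulated with 2.5×10^4 CD3/CD28 Dynabeads for 5 days. Test compound (10 mM DMSO stock) was added at the start of culture, from 1.95 to 1000 nM. CFSE dilution was gated on CD4+ or CD8+ cells and expressed as percent suppression versus stimulated cells without inhibitor. n=3–4 experiments; means ± SD; t tests.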

SMILES | CD4+ T cell IFNγ production enhanced by transplantation [2] | CD8+ T cell IFNγ production enhanced by transplantation [2] | graft histology on days 10–11 [3] | Foxp3 mRNA expression in allografts [3] | enhancement of graft-infiltrating Foxp3+ Treg [3] | AUC 0-infinity [4] | Apparent volume of distribution [4] | Disposition rate constant [4] | half-life ([4]; mouse) | other results
CO[C@H]1C[C@@H]2CC[C@@H](C)[C@@](O)(O2)C(=O)C(=O)N2CCCC[C@H]2C(=O)O[C@H]([C@H](C)C[C@@H]2CC[C@@H](O)[C@H](OC)C2)CC(=O)[C@H](C)/C=C(\C)[C@@H](O)[C@@H](OC)C(=O)[C@H](C)C[C@H](C)/C=C/C=C/C=C/1C [RAPA, rapamycin] | more effective inhibition | inhibited completely | comparatively mild mononuclear cell infiltrate | increased | 7–10 fold | 1.93 µg/mL/h | 74 mL | 0.141 h⁻¹ | 294 min | half-life [1]: 6.4 h; recipients with long-term graft survival (>80 days) ([3]; 10-day course, AZD8055 10 mg/kg twice daily i.p., RAPA 1 mg/kg/day i.p.): fifty; concentration at 24 h ([4]; mouse, whole blood, intraperitoneal, 1 mg/kg): > 10 nM
COc1ccc(-c2ccc3c(N4CCOC[C@@H]4C)nc(N4CCOC[C@@H]4C)nc3n2)cc1CO [AZD8055, (5-{2,4-Bis[(3S)-3-methylmorpholin-4-yl]pyrido[2,3-d]pyrimidin-7-yl}-2-methoxyphenyl) methanol] | reaching the same levels as in naïve mice | inhibited completely | comparatively mild mononuclear cell infiltrate | increased | 7–10 fold | 26.2 µg/mL/h | 37 mL | 0.205 h⁻¹ | 204 min | percentage of IFN-producing CD4+ and CD8+ T cells compared with animals given RAPA ([2]; day 20 post-transplant, not sustained at day 80): higher; half-life [5]: approximately 2 h; fraction in plasma bound to plasma protein [6]: approximately 95%; concentration at 8 h ([4]; mouse, in vivo): 200 nM; concentration at 8 h ([4]; mouse, plasma, intraperitoneal): ≥ 200 nM; half-life in humans [7]: approximately 2 h; adverse effects on renal function (Renal function): No adverse effects; serum creatinine levels (Renal function; n=4): 0.2 mg/dL; concentrations at which AZD8055 surpassed the ability of RAPA to inhibit T cell proliferation ([8]; CD4+ and CD8+ T cells, CD3/CD28 beads, 5 days): ≥ 200 nM; concentration dependence of inhibition of T cell proliferation ([8]; concentrations tested between 1.95 nM and 1000 nM): dose-related inhibitory effect
